Source: ChEMBL document CHEMBL1132156, “Synthesis and structure-activity relationships of potential anticancer agents: alkylcarbamates of 3-(9-acridinylamino)-5-hydroxymethylaniline” (J Med Chem, 1999)

How the values were obtained:
HL-60 = assay: In vitro inhibition of human leukemic HL-60 cell growth in culture; assay type: functional, cell-based
Outline: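 HL-60 cells were seeded at 5×10^4 cells/mL in RPMI 1640 with 10% heat-inactivated FBS, penicillin and streptomycin, at 37 °C in 5% CO2. Cells were exposed for 72 h to six or seven drug concentrations, run in duplicate. Viability was read by XTT-tetrazolium microculture absorbance, and IC50 was derived from median-effect plot analysis.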

Mus musculus [1] = assay: […] anticancer activity against B6D2F-1 mice bearing P388 leukemia measured by the average weight change(g) after day 11 at an intravenous dose of 4(mg/kg).; assay type: functional
Outline: (§1)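 Male B6D2F1 mice (8 weeks old, 20–25 g) were implanted iv on day 0 with P388/0 ascites cells (0.2 mL; ascites:saline 1.10), which grew in the liver. Drug was given iv via the tail vein, Q2Dx5, on days 1, 3, 5, 7 and 9. Groups had 4–5 mice. Day 1 value is mean body weight; later days are weight change.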

Mus musculus [2] = assay: […] anticancer activity against B6D2F-1 mice bearing P388 leukemia measured by the increase in lifespan(%) at an intravenous dose of 4(mg/kg).; assay type: functional
Outline: (§2)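 Male B6D2F1 mice, 8 weeks old, 20–25 g. P388/0 ascites cells (0.2 mL, ascites:saline 1.10) were implanted iv on day 0, and the tumor grew in the liver. Drug was given iv by tail vein on days 1, 3, 5, 7 and 9 (Q2Dx5), with 4–5 mice per group. Survival time was scored as 8 a.m. (0.0), 1 p.m. (0.25) or 5 p.m. (0.5) deaths. %ILS was averaged against untreated controls, and toxic deaths were counted.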

Mus musculus [3] = assay: […] anticancer activity against 5 B6D2F-1 mice bearing P388 leukemia measured by the toxicity death at an intravenous dose of 4(mg/kg).; assay type: organism-based; settings: in vivo; outline: as §2
Mus musculus [4] = assay: […] anticancer activity against 5 B6D2F-1 mice bearing P388 leukemia measured by the toxicity death at an intravenous dose of 3(mg/kg)..; assay type: organism-based; settings: in vivo; outline: as §2
Mus musculus [5] = assay: […] anticancer activity against B6D2F-1 mice bearing P388 leukemia measured by the average body weight(g) after day 1 at an intravenous dose of 4(mg/kg).
Mus musculus [6] = assay: […] anticancer activity against B6D2F-1 mice bearing P388 leukemia measured by the average body weight(g) after day 1 at an intravenous dose of 3(mg/kg).
Mus musculus [7] = assay: […] anticancer activity against B6D2F-1 mice bearing P388 leukemia measured by the average weight change(g) after day 7 at an intravenous dose of 4(mg/kg).; assay type: functional
Outline: (§3)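 Male B6D2F1 mice (8 weeks old, 20–25 g) were implanted iv on day 0 with P388/0 ascites cells (0.2 mL; ascites:saline = 1.10). Tumor grew in the liver. Drug was given iv via the tail vein, Q2Dx5, on days 1, 3, 5, 7 and 9. Body weight was recorded on days 1, 7, 9 and 11 and reported as the average change (g).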

Mus musculus [8] = assay: […] anticancer activity against B6D2F-1 mice bearing P388 leukemia measured by the average weight change(g) after day 9 at an intravenous dose of 4(mg/kg).; assay type: functional; outline: as §3
Mus musculus [9] = assay: […] anticancer activity against B6D2F-1 mice bearing P388 leukemia measured by the average survival time(day+/-SD) at an intravenous dose of 3(mg/kg)..; assay type: functional; outline: as §2
Mus musculus [10] = assay: […] anticancer activity against B6D2F-1 mice bearing P388 leukemia measured by the Average survival time(day+/-SD) at an intravenous dose of 4(mg/kg).; assay type: functional; outline: as §2
Mus musculus [11] = assay: […] anticancer activity against B6D2F-1 mice bearing P388 leukemia measured by the increase in lifespan(%) at an intravenous dose of 3(mg/kg)..; assay type: functional; outline: as §2
Mus musculus [12] = assay: […] anticancer activity against B6D2F-1 mice bearing P388 leukemia measured by the average weight change(g) after day 11 at an intravenous dose of 3(mg/kg).; assay type: functional; outline: as §1
Mus musculus [13] = assay: […] anticancer activity against B6D2F-1 mice bearing P388 leukemia measured by the average weight change(g) after day 7 at an intravenous dose of 3(mg/kg).; assay type: functional; outline: as §3
Mus musculus [14] = assay: […] anticancer activity against B6D2F-1 mice bearing P388 leukemia measured by the Average survival time(day+/-SD) at an intravenous dose of 18(mg/kg).; assay type: functional; outline: as §2
Mus musculus [15] = assay: […] anticancer activity against B6D2F-1 mice bearing P388 leukemia measured by the average survival time(day+/-SD) at an intravenous dose of 12(mg/kg)..; assay type: functional; outline: as §2
Mus musculus [16] = assay: […] anticancer activity against B6D2F-1 mice bearing P388 leukemia measured by the average weight change(g) after day 11 at an intravenous dose of 24(mg/kg).; assay type: functional; outline: as §1
Mus musculus [17] = assay: […] anticancer activity against 5 B6D2F-1 mice bearing P388 leukemia measured by the toxicity death at an intravenous dose of 18(mg/kg).; assay type: organism-based; settings: in vivo; outline: as §2
Mus musculus [18] = assay: […] anticancer activity against B6D2F-1 mice bearing P388 leukemia measured by the average body weight(g) after day 1 at an intravenous dose of 12(mg/kg).
Mus musculus [19] = assay: […] anticancer activity against B6D2F-1 mice bearing P388 leukemia measured by the average weight change(g) after day 9 at an intravenous dose of 18(mg/kg).; assay type: functional; outline: as §3
Mus musculus [20] = assay: […] anticancer activity against B6D2F-1 mice bearing P388 leukemia measured by the Average survival time(day+/-SD) at an intravenous dose of 24(mg/kg).; assay type: functional; outline: as §2
Mus musculus [21] = assay: […] anticancer activity against B6D2F-1 mice bearing P388 leukemia measured by the increase in lifespan(%) at an intravenous dose of 18(mg/kg).; assay type: functional; outline: as §2
Mus musculus [22] = assay: […] anticancer activity against B6D2F-1 mice bearing P388 leukemia measured by the average weight change(g) after day 9 at an intravenous dose of 12(mg/kg).; assay type: functional; outline: as §3
Mus musculus [23] = assay: […] anticancer activity against B6D2F-1 mice bearing P388 leukemia measured by the average body weight(g) after day 1 at an intravenous dose of 18(mg/kg).
Mus musculus [24] = assay: […] anticancer activity against B6D2F-1 mice bearing P388 leukemia measured by the average weight change(g) after day 7 at an intravenous dose of 24(mg/kg).; assay type: functional; outline: as §1
Mus musculus [25] = assay: […] anticancer activity against B6D2F-1 mice bearing P388 leukemia measured by the average weight change(g) after day 11 at an intravenous dose of 18(mg/kg).; assay type: functional; outline: as §1
Mus musculus [26] = assay: […] anticancer activity against B6D2F-1 mice bearing P388 leukemia measured by the average body weight(g) after day 1 at an intravenous dose of 24(mg/kg).
Mus musculus [27] = assay: […] anticancer activity against 5 4 B6D2F-1 mice bearing P388 leukemia measured by the toxicity death at an intravenous dose of 24(mg/kg).; assay type: organism-based; settings: in vivo; outline: as §2
Mus musculus [28] = assay: […] anticancer activity against B6D2F-1 mice bearing P388 leukemia measured by the increase in lifespan(%) at an intravenous dose of 24(mg/kg).; assay type: functional; outline: as §2
Mus musculus [29] = assay: […] anticancer activity against B6D2F-1 mice bearing P388 leukemia measured by the average weight change(g) after day 9 at an intravenous dose of 24(mg/kg).; assay type: functional; outline: as §3
Mus musculus [30] = assay: […] anticancer activity against B6D2F-1 mice bearing P388 leukemia measured by the average weight change(g) after day 7 at an intravenous dose of 12(mg/kg).; assay type: functional; outline: as §1
Mus musculus [31] = assay: […] anticancer activity against B6D2F-1 mice bearing P388 leukemia measured by the increase in lifespan(%) at an intravenous dose of 12(mg/kg)..; assay type: functional; outline: as §2
Mus musculus [32] = assay: […] anticancer activity against B6D2F-1 mice bearing P388 leukemia measured by the average weight change(g) after day 7 at an intravenous dose of 18(mg/kg).; assay type: functional; outline: as §1
Mus musculus [33] = assay: […] anticancer activity against B6D2F-1 mice bearing P388 leukemia measured by the average weight change(g) after day 11 at an intravenous dose of 12(mg/kg).; assay type: functional; outline: as §1
Mus musculus [34] = assay: […] anticancer activity against 5 B6D2F-1 mice bearing P388 leukemia measured by the toxicity death at an intravenous dose of 12(mg/kg)..; assay type: organism-based; settings: in vivo; outline: as §2

CCOC(=O)Nc1cc(CO)cc(Nc2c3ccccc3nc3c(C(=O)NCCN(C)C)cccc23)c1
IC50 (HL-60): 5.7 nM

CCOC(=O)Nc1cc(CO)cc(Nc2c3cccc(OC)c3nc3c(C(=O)NCCN(C)C)cccc23)c1
IC50 (HL-60): 9.7 nM

COc1cccc2c(Nc3cc(N)cc(CO)c3)c3ccccc3nc12
IC50 (HL-60): 11 nM

Nc1cc(CO)cc(Nc2c3ccccc3nc3c(Br)cccc23)c1
IC50 (HL-60): 1500 nM

COc1cccc2c1C(=O)c1c(O)c3c(c(O)c1C2=O)C[C@@](O)(C(=O)CO)C[C@@H]3O[C@H]1C[C@H](N)[C@H](O)[C@H](C)O1 [DOXORUBICIN]
Average weight change (Mus musculus [1]): -3.2 g | Increase in life-span (Mus musculus [2]): 328% | Toxicity related death (Mus musculus [3]): 0 | Toxicity related death (Mus musculus [4]): 0 | Body weight (Mus musculus [5]): 23.6 g | Body weight (Mus musculus [6]): 23 g | Average weight change (Mus musculus [7]): -1.4 g | Average weight change (Mus musculus [8]): -1.6 g | Average survival (Mus musculus [9]): 14.2 days | Average survival (Mus musculus [10]): 27.4 days | Increase in life-span (Mus musculus [11]): 122% | Average weight change (Mus musculus [12]): -3.6 g | Average weight change (Mus musculus [13]): -0.4 g

CC(C)(C)OC(=O)Nc1cc(CO)cc(Nc2c3ccccc3nc3ccccc23)c1
Average survival (Mus musculus [14]): 22.1 days | Average survival (Mus musculus [15]): 18 days | Average weight change (Mus musculus [16]): -1.8 g | Toxicity related death (Mus musculus [17]): 0 | Body weight (Mus musculus [18]): 23.1 g | Average weight change (Mus musculus [19]): -1.2 g | Average survival (Mus musculus [20]): 21 days | Increase in life-span (Mus musculus [21]): 245% | Average weight change (Mus musculus [22]): -0.7 g | Body weight (Mus musculus [23]): 23.9 g | Average weight change (Mus musculus [24]): -1.4 g | Average weight change (Mus musculus [25]): -1.6 g | Body weight (Mus musculus [26]): 22.3 g | Toxicity related death (Mus musculus [27]): 2 | IC50 (HL-60): 24 nM | Increase in life-span (Mus musculus [28]): 228% | Average weight change (Mus musculus [29]): -1.4 g | Average weight change (Mus musculus [30]): -0.1 g | Increase in life-span (Mus musculus [31]): 181% | Average weight change (Mus musculus [32]): -1.3 g | Average weight change (Mus musculus [33]): 0.3 g | Toxicity related death (Mus musculus [34]): 0

O=C(Nc1cc(CO)cc(Nc2c3ccccc3nc3ccccc23)c1)Oc1ccccc1
IC50 (HL-60): 161 nM

Cc1cccc2c(Nc3cc(N)cc(CO)c3)c3cccc(C(=O)NCCN(C)C)c3nc12
IC50 (HL-60): 7.4 nM

O=C(Nc1cc(CO)cc(Nc2c3ccccc3nc3ccccc23)c1)OCc1ccccc1
IC50 (HL-60): 29 nM

CC(C)COC(=O)Nc1cc(CO)cc(Nc2c3ccccc3nc3ccccc23)c1
IC50 (HL-60): 9 nM

Nc1cc(CO)cc(Nc2c3ccccc3nc3c(F)cccc23)c1
IC50 (HL-60): 150 nM

CCOC(=O)Nc1cc(CO)cc(Nc2c3ccccc3nc3c(C(=O)NC)cccc23)c1
IC50 (HL-60): 88 nM

Nc1cc(CO)cc(Nc2c3ccccc3nc3c(Cl)cccc23)c1
IC50 (HL-60): 370 nM

COC(=O)Nc1cc(CO)cc(Nc2c3ccccc3nc3ccccc23)c1
IC50 (HL-60): 8.5 nM

CCOC(=O)Nc1cc(CO)cc(Nc2c3ccccc3nc3c(F)cccc23)c1
IC50 (HL-60): 31 nM

CCOC(=O)Nc1cc(CO)cc(Nc2c3ccccc3nc3c(OC)cccc23)c1
IC50 (HL-60): 10 nM

CCOC(=O)Nc1cc(CO)cc(Nc2c3cccc(C)c3nc3c(C(=O)NC)cccc23)c1
IC50 (HL-60): 11 nM

CNC(=O)c1cccc2c(Nc3cc(N)cc(CO)c3)c3ccccc3nc12
IC50 (HL-60): 290 nM

Nc1cc(CO)cc(Nc2c3ccccc3nc3c([N+](=O)[O-])cccc23)c1
IC50 (HL-60): 14000 nM

CCOC(=O)Nc1cc(CO)cc(Nc2c3ccccc3nc3c([N+](=O)[O-])cccc23)c1
IC50 (HL-60): 3800 nM

CNC(=O)c1cccc2c(Nc3cc(N)cc(CO)c3)c3cccc(OC)c3nc12
IC50 (HL-60): 120 nM

CCOC(=O)Nc1cc(CO)cc(Nc2c3ccccc3nc3c(C)cccc23)c1
IC50 (HL-60): 4.7 nM

CCOC(=O)Nc1cc(CO)cc(Nc2c3cccc(OC)c3nc3c(C(=O)NC)cccc23)c1
IC50 (HL-60): 32 nM

CN(C)CCNC(=O)c1cccc2c(Nc3cc(N)cc(CO)c3)c3ccccc3nc12
IC50 (HL-60): 130 nM

CCCOC(=O)Nc1cc(CO)cc(Nc2c3ccccc3nc3ccccc23)c1
IC50 (HL-60): 8 nM

CNC(=O)c1cccc2c(Nc3cc(N)cc(CO)c3)c3cccc(C)c3nc12
IC50 (HL-60): 93 nM

Cc1cccc2c(Nc3cc(N)cc(CO)c3)c3ccccc3nc12
IC50 (HL-60): 7.6 nM

COc1cccc2c(Nc3cc(N)cc(CO)c3)c3cccc(C(=O)NCCN(C)C)c3nc12
IC50 (HL-60): 38 nM

CCOC(=O)Nc1cc(CO)cc(Nc2c3ccccc3nc3c(Cl)cccc23)c1
IC50 (HL-60): 67 nM

CCOC(=O)Nc1cc(CO)cc(Nc2c3ccccc3nc3c(Br)cccc23)c1
IC50 (HL-60): 130 nM
